Hits are enriched below; roughly 4.2% of the tested compounds scored in any of these assays.
AI-2 QS mod: Vibrio harveyi AI-2 quorum sensing modulation. Vibrio harveyi JMH597 AI-2 luminescence/OD600 ratio, 9 h; hits give low values; strain lacks LuxN and CqsS sensors; 0 = neutral-control median. activity change, % at 7.5 µM. 300,000 compounds, 0.4% hits; in the data active means activity change below about -75%, passing the limit was not always enough; inconclusive means no clear call, values can overlap the other calls;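 further: luminescence divided by OD600 gain over 9 h not by final OD600 alone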
hERG protect: compounds protecting human hERG from proarrhythmic drug block; Q12809; CHO-hERG, FluxOR thallium flux, dofetilide IC70 present; activation (rescue from dofetilide block), less the hit threshold, % at 10 µM; 310,000 compounds, 0.51% hits; AID 1511;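 active means activation above the mean of controls blocked by dofetilide plus 5 SD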;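 further: thallium influx through hERG after potassium depolarization seen as dye fluorescence rise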
Mot1-301 SUMO: inhibitors of SUMOylation pathway: yeast Mot1-301 growth rescue. S. cerevisiae Mot1-301 growth rescue, ATP luminescence, 38.5C; percent above DMSO median, 100 means doubled. growth rescue, % at 18.8 µM. 320,000 compounds, 1% hits;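 active means every valid replicate shows activation above 250% relative to neutral control wells; inactive means the rest, any valid replicate at or below 250%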;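 further: OY570 slx delta 5 strain wells were the positive control but not used for scaling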
KCNQ1 pot: human KCNQ1 channel potentiation or activation | 310,000 compounds, 0.35% hits | B-score at 10 µM | CHO-K1 KCNQ1, thallium flux FluxOR fluorescence; hits give high values;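 active means fluorescence ratio B-score, a plate-corrected score, at least three library SD, with initial intensity B-score within 5 SD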
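Assay system: CHO-K1 cells stably expressing KCNQ1; Medium: assay buffer with matched DMSO; Also added: K+/Tl+ depolarizing stimulus; Dosing: single dose; Timing: dye 90 min, compound 20 min, room temperature; Measured by: kinetic FluxOR thallium fluorescence, 10-s 1-Hz baseline, 110-s post-stimulus read; Read-out: peak-minus-minimum fluorescence over initial fluorescence, negative-control normalized, B-scored.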
KCC2 mod: KCC2 (human) Cl- transport modulation; 190,000 compounds, 2.2% hits; KCC2 cells, thallium flux FluoZin-2 fluorescence; Q9H2X9; B-score of Tl+ flux slope (higher = more flux/activation; lower = inhibition) at 10 µM;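 active means thallium flux slope and its plate-corrected score both differing from the plate sample mean at a set confidence after two filtering rounds, in either direction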;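 further: slope of fluorescence scaled to starting intensity during 10 to 20 s after thallium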
KCNQ1 block: blocks the human KCNQ1 potassium channel; 310,000 compounds, 1.3% hits; CHO-K1 KCNQ1, FluxOR thallium flux fluorescence; hits give high values; B-score at 10 µM;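 active means compounds whose thallium flux B-score, printed positive for inhibition, exceeds three library SD while starting fluorescence stays within three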;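 further: channel opened by potassium depolarization with thallium stimulus after 20 min compound exposure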
Active calls of the source: *; i = inactive; ? = inconclusive; nt = no result given; ! = a repeat was not active.

SMILES	AI-2 QS mod	hERG protect	Mot1-301 SUMO	KCNQ1 pot	KCC2 mod	KCNQ1 block
CSc1nc(N(C)C)nc(N(C#N)CCOC(C)=O)n1	16.4	-4.1	655.7*	i	1.46	i
CN1C(C(=O)NCc2cccc(C(F)(F)F)c2)CC2Cn3c(nc4cc(Cl)c(Cl)cc43)C21 (stereo not drawn)	12.7	-6.1	277.1*	i	-1.54	i
CNC(=S)N(CCc1cccc(C)c1)Cc1cc2cc(OC)c(OC)cc2[nH]c1=O	7.2	-14.5	-13.5	i	0.696	i
O=C(/C=C/c1ccccc1)NCCSCc1ccc(Cl)cc1	6.2	-7.7	-3.3	i	-0.0603	i
Fc1ccc(NC(=S)N/N=C/c2cccc(Br)c2)c(F)c1	-13.5	-6.1	nt	i	3.97*	i
COCCN(C(=O)CSc1nc2ccccc2c(=O)n1C(C)COC)c1c(N)n(Cc2ccccc2)c(=O)[nH]c1=O (stereo not drawn)	21.4	-11.3	1.2	i	1.56	i
CCN(CC)CCN(C)C1CCC(c2ccccc2)CC1 (stereo not drawn)	nt	nt	-12.2	nt	-0.211	nt
Cc1cc(C)c(C)c(S(=O)(=O)NCCCn2ccnc2)c1C	0.8	-5.0	141.2	i	nt	i
S=c1[nH]nc(COc2cccc3ccccc23)n1Cc1ccccc1	17.7	-6.0	-9.1	i	0.057	i
COc1ccc2ccccc2c1-c1sc(Nc2ccccc2)n[n+]1-c1ccc(F)cc1	39.5	-27.2	236.0	i	nt	7*
Oc1ccc(-c2n[nH]c(=S)n2Cc2ccccc2)cc1	2.6	-3.6	3.9	i	0.439	i
Nc1ccc(NC(=O)NC2CCCCC2)cc1[N+](=O)[O-]	6.4	-2.7	0.2	i	nt	i
Cc1ccsc1/C=N/NC(=O)c1ccccn1	14.0	4.7*	11.8	i	0.321	i
COc1cc(NC(=S)NNC(=O)C(C)(C)O)cc(OC)c1	-1.1	8.9*	-2.7	i	0.399	i
COc1ccc(C)cc1Nc1n[n+](-c2ccccc2)c(-c2c(Cl)cccc2Cl)s1	33.9	-32.4	-16.0	i	nt	11*
CC(CN(C)Cc1ccccc1)OC(=O)c1ccccc1F (stereo not drawn)	4.9	-11.8	-3.0	i	0.924	i
CCCN(CCC)C(=S)NC(=O)c1ccc(Cl)cc1Cl	9.2	24.7*	55.2	55*	41.9*	i
O=C(Nc1ccc(Nc2ccccc2)cc1)c1ccc(F)cc1	-88.0*	-6.5	149.6	i	nt	i
COC(=O)C1=C(C(=O)OC)SC(=C2C(=S)C(C)(C)N(C(=O)CC(C)C)c3ccccc32)S1	13.0	-12.5	-11.8	i	0.117	i
CC(C)N(Cc1cn[nH]c1-c1ccc(-c2ccccc2)cc1)Cc1nccn1C	2.7	-19.4	1.7	i	-0.0209	i
C=C[C@@]1(C)CC(=O)[C@]2(O)[C@@]3(C)[C@@H](O)CCC(C)(C)[C@@H]3[C@H](O)[C@H](OC(C)=O)[C@@]2(C)O1	-0.3	-13.5	-5.6	12*	nt	i
Cc1cccc(C(=O)CC(=O)c2cc(Cl)ccc2O)c1	148.6	8.8*	213.4	i	nt	i
CCc1ccc(Nc2n[n+](-c3ccccc3)c(-c3c(Cl)cccc3Cl)s2)cc1	0.6	-24.6	-17.1	i	nt	i
Cc1cc(/C=N/n2c(COc3ccccc3C)nc3ccccc3c2=O)c(O)c([N+](=O)[O-])c1	16.8	-16.6	0.9	i	-1.28	14*
C[C@H]1c2cccc(O)c2C(O)=C2C(=O)[C@]3(O)C(O)=C(C(N)=O)C(=O)[C@@H](N(C)C)C3[C@@H](O)C21 (stereo partly drawn)	-119.7*	-4.9	14.4	i	nt	i
SMILES	AI-2 QS mod	hERG protect	Mot1-301 SUMO	KCNQ1 pot	KCC2 mod	KCNQ1 block
COc1ccc(-n2c(C)n[nH]c2=O)cc1OC	17.5	-9.0	347.3*	i	nt	i
C=CCOc1ccc(C2OC34CCCCC3C(C#N)(C#N)C2(C#N)C(=N)O4)cc1 (stereo not drawn)	44.9	5.6*	nt	i	-0.033	i
S=C(c1ccc(-c2cccc(Cl)c2)o1)N1CCOCC1	20.1	-10.1	15.3	i	-0.267	i
CC(C)OCCCNC(=O)c1ccc(Br)cc1	28.0	-7.9	462.5	i	0.636	i
O=C(CCN1C(=O)/C(=C\C=C\c2ccccc2)SC1=S)Nc1cccc(C(=O)O)c1	3.4	44.8*	-14.1	i	nt	i
C/C(CC(=O)Nc1cccc(Br)c1)=N\NC(=O)c1ccc(O)cc1O	11.3	-4.2	-9.8	i	nt	i
COC(=O)c1ccc(C(=O)NC(=S)Nc2nc3c(s2)CCCC3)cc1	25.5	1.7	19.2	23*	25.1*	i
CCCCN(C(=O)c1ccc(S(=O)(=O)N2CCC(C)CC2)cc1)C1CCS(=O)(=O)C1 (stereo not drawn)	20.0	-7.5	-12.6	i	nt	i
CCC(C)OC(=O)C[N+](C)(C)CCOC1CC2CCC1(C)C2(C)C (stereo not drawn)	21.0	-9.1	4.2	i	-1.24	7*
CCNC(=O)C12CCC(C)(C(=O)O1)C2(C)C (stereo not drawn)	29.6	-17.5	148.3	i	0.637	i
COC(=O)Cn1c(=O)c2c(nc3n2CC(C)CN3c2ccc(C)c(C)c2)n(C)c1=O (stereo not drawn)	5.6	-12.2	-16.4	i	-0.933	i
COc1ccc(-c2[nH]c(-c3ccc4c(c3)OCO4)nc2-c2ccccc2)cc1	22.6	-7.2	17.5	i	nt	11*
COCCNCC(=O)Nc1nc(C)cs1	nt	nt	nt	nt	-1.16	nt
c1ccc(-c2cccc(-c3ccccn3)n2)nc1	-89.0*	-4.3	6.5	i	-0.18	i
CCN(CC)C(=O)CN1C(=O)C2CC=C(Cl)CC2C1=O (stereo not drawn)	9.5	5.8*	-6.5	i	0.66	i
CN1c2ccccc2Oc2nnc(Cl)cc21	17.7	-2.3	-16.3	i	0.143	i
CCCCCCCCCCCCCCCCn1cc[n+](C)c1	?	-36.9	114.8	i	0.338	10*!
O=C(NC1CCCCCC1)c1ccc(-n2cnnc2)cc1	8.1	-6.0	-10.9	i	nt	i
COc1cc(C(=O)Nc2ccc(N3CCCS3(=O)=O)cc2)c([N+](=O)[O-])cc1OC	17.0	-7.8	-4.9	i	nt	i
COc1cc(C(=O)NS(=O)(=O)c2ccccc2C)ccc1Cc1cn(C)c2ccc(NC(=O)OC3CCCC3)cc12	16.2	-32.9	3.1	i	-1.75	10*
CCOC(=O)C1CCN(c2cc(=O)n(Cc3ccc(F)cc3)c(=O)[nH]2)CC1	28.7	-12.8	181.8	i	1.03	i
Cc1ccc(-c2csc(=S)[nH]2)cc1	-30.9	96.5*	nt	94*	99.9*	i
Cc1ccc(C(=O)NNC(=S)NC(=O)c2ccc(Cl)cc2)cc1	-127.1*	-4.2	118.7	i	nt	i
C=C1CCN(c2ccc(C(=O)NCc3ccc(C)cc3)cc2[N+](=O)[O-])CC1	1.9	-10.5	-2.9	14*	nt	i

Assay outcomes deposited in PubChem BioAssay by several laboratories.
